Entries after “also recorded” stand apart in the source; their conditions may differ. Where two headings read alike, the source gives them in different places.
What was measured:
[1] = system: S. typhimurium TA102
[2] = system: S. typhimurium TA98; assay: Ames test, strain TA98; format: cell-based, Salmonella typhimurium
[3] = system: zebrafish embryos; conditions: cited from earlier work
[4] = system: MCF-7 cells; conditions: proliferative activity at 10^–7 to 10^–5 M; cited from earlier work
[5] = system: S. typhimurium tester strains (TA98, TA100, and TA102); assay: Ames test, overall over three strains; format: cell-based, Salmonella typhimurium
[6] = system: ERβ; conditions: competing with E2; cited from earlier work
[7] = system: S. typhimurium; conditions: incorporation or preincubation Ames assays, 10–3333 μg/plate; cited from earlier work
[8] = system: S. typhimurium TA100; assay: Ames test, strain TA100; format: cell-based, Salmonella typhimurium
[9] = system: ERα; conditions: competing with E2; cited from earlier work
[10] = system: MCF-7 cells; assay: MCF-7 cell proliferation assay; format: cell-based, human
Procedure, shortened: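 MCF-7 cells exposed to test compound or E2 at six concentrations from 10–12 to 10–7 M in EA-free medium. Proliferation read as MTT product absorbance at 570 nm. Three independent trials, each in triplicate. % RME2 = 100 × (OD test − OD VC)/(max OD E2 − OD VC). EC50 from curve fitting. EEF = EC50 of E2/EC50 of sample. One-way ANOVA with Dunnett's test versus E2 at each concentration.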

[11] = system: chicken embryo; assay: Chicken embryonic assay; format: in vivo; conditions: egg injection, day 18
[12] = TA102 +S9, 5 × 10^–2 pmol/plate
[13] = TA102 +S9, 5 × 10^–3 pmol/plate
[14] = TA102 +S9, 5 × 10^–4 pmol/plate
[15] = TA102 +S9, 5 × 10^–5 pmol/plate
[16] = TA102 -S9, 5 × 10^–2 pmol/plate
[17] = TA102 -S9, 5 × 10^–3 pmol/plate
[18] = TA102 -S9, 5 × 10^–4 pmol/plate
[19] = TA102 -S9, 5 × 10^–5 pmol/plate
[20] = TA100 +S9, 5 × 10^–2 pmol/plate
[21] = TA100 +S9, 5 × 10^–3 pmol/plate
[22] = TA100 +S9, 5 × 10^–4 pmol/plate
[23] = TA100 +S9, 5 × 10^–5 pmol/plate
[24] = TA100 -S9, 5 × 10^–2 pmol/plate
[25] = TA100 -S9, 5 × 10^–3 pmol/plate
[26] = TA100 -S9, 5 × 10^–4 pmol/plate
[27] = TA100 -S9, 5 × 10^–5 pmol/plate
[28] = higher dose (0.5 mM: 450–500 μg/kg; E2 0.1 mM: 91 μg/kg)
[29] = lower dose (0.05 mM: 45–50 μg/kg; E2 0.01 mM: 9.1 μg/kg)

O=c1c(-c2ccc(O)cc2)coc2cc(O)cc(O)c12 [genistein]
MI ([1]; TA102 +S9, 0.5 pmol/plate): 1.1 | number of revertants/plate (M ± SD) ([1]; TA102 +S9, 0.5 pmol/plate): 336 ± 17 revertants/plate | MI ([1]; TA102 +S9, 5 pmol/plate): 1.0 | number of revertants/plate (M ± SD) ([1]; TA102 +S9, 5 pmol/plate): 299 ± 4 revertants/plate | MI ([1]; TA102 +S9, 50 pmol/plate): 1.1 | number of revertants/plate (M ± SD) ([1]; TA102 +S9, 50 pmol/plate): 324 ± 28 revertants/plate | MI [1, 12]: 1.0 | number of revertants/plate (M ± SD) [1, 12]: 311 ± 18 revertants/plate | MI [1, 13]: 1.0 | number of revertants/plate (M ± SD) [1, 13]: 312 ± 13 revertants/plate | MI [1, 14]: 0.9 | number of revertants/plate (M ± SD) [1, 14]: 285 ± 10 revertants/plate | MI [1, 15]: 0.9 | number of revertants/plate (M ± SD) [1, 15]: 290 ± 4 revertants/plate | MI ([1]; TA102 -S9, 0.5 pmol/plate): 1.0 | number of revertants/plate (M ± SD) ([1]; TA102 -S9, 0.5 pmol/plate): 247 ± 18 revertants/plate | MI ([1]; TA102 -S9, 5 pmol/plate): 0.9 | number of revertants/plate (M ± SD) ([1]; TA102 -S9, 5 pmol/plate): 240 ± 8 revertants/plate | MI ([1]; TA102 -S9, 50 pmol/plate): 0.8 | number of revertants/plate (M ± SD) ([1]; TA102 -S9, 50 pmol/plate): 215 ± 27 revertants/plate | MI [1, 16]: 0.9 | number of revertants/plate (M ± SD) [1, 16]: 222 ± 30 revertants/plate | MI [1, 17]: 0.8 | number of revertants/plate (M ± SD) [1, 17]: 198 ± 8 revertants/plate | MI [1, 18]: 0.8 | number of revertants/plate (M ± SD) [1, 18]: 196 ± 20 revertants/plate | MI [1, 19]: 0.8 | number of revertants/plate (M ± SD) [1, 19]: 207 ± 5 revertants/plate | MI ([2]; TA98 +S9, 0.5 pmol/plate): 1.1 | number of revertants/plate (M ± SD) ([2]; TA98 +S9, 0.5 pmol/plate): 26 ± 13 revertants/plate | MI ([2]; TA98 +S9, 5 pmol/plate): 1.0 | number of revertants/plate (M ± SD) ([2]; TA98 +S9, 5 pmol/plate): 23 ± 14 revertants/plate | MI ([2]; TA98 +S9, 50 pmol/plate): 1.2 | number of revertants/plate (M ± SD) ([2]; TA98 +S9, 50 pmol/plate): 28 ± 16 revertants/plate | MI ([2]; TA98 +S9, 5 × 10^–2 pmol/plate): 1.2 | number of revertants/plate (M ± SD) ([2]; TA98 +S9, 5 × 10^–2 pmol/plate): 28 ± 5 revertants/plate | MI ([2]; TA98 +S9, 5 × 10^–3 pmol/plate): 1.2 | number of revertants/plate (M ± SD) ([2]; TA98 +S9, 5 × 10^–3 pmol/plate): 28 ± 10 revertants/plate | MI ([2]; TA98 +S9, 5 × 10^–4 pmol/plate): 1.0 | number of revertants/plate (M ± SD) ([2]; TA98 +S9, 5 × 10^–4 pmol/plate): 24 ± 8 revertants/plate | MI ([2]; TA98 +S9, 5 × 10^–5 pmol/plate): 0.8 | number of revertants/plate (M ± SD) ([2]; TA98 +S9, 5 × 10^–5 pmol/plate): 19 ± 6 revertants/plate | MI ([2]; TA98 -S9, 0.5 pmol/plate): 0.7 | number of revertants/plate (M ± SD) ([2]; TA98 -S9, 0.5 pmol/plate): 15 ± 1 revertants/plate | MI ([2]; TA98 -S9, 5 pmol/plate): 0.8 | number of revertants/plate (M ± SD) ([2]; TA98 -S9, 5 pmol/plate): 18 ± 6 revertants/plate | MI ([2]; TA98 -S9, 50 pmol/plate): 0.6 | number of revertants/plate (M ± SD) ([2]; TA98 -S9, 50 pmol/plate): 13 ± 4 revertants/plate | MI ([2]; TA98 -S9, 5 × 10^–2 pmol/plate): 0.7 | number of revertants/plate (M ± SD) ([2]; TA98 -S9, 5 × 10^–2 pmol/plate): 16 ± 2 revertants/plate | MI ([2]; TA98 -S9, 5 × 10^–3 pmol/plate): 0.5 | number of revertants/plate (M ± SD) ([2]; TA98 -S9, 5 × 10^–3 pmol/plate): 11 ± 1 revertants/plate | MI ([2]; TA98 -S9, 5 × 10^–4 pmol/plate): 0.6 | number of revertants/plate (M ± SD) ([2]; TA98 -S9, 5 × 10^–4 pmol/plate): 13 ± 6 revertants/plate | MI ([2]; TA98 -S9, 5 × 10^–5 pmol/plate): 0.7 | number of revertants/plate (M ± SD) ([2]; TA98 -S9, 5 × 10^–5 pmol/plate): 15 ± 4 revertants/plate | developmental toxicity in zebrafish model ([3]; at 1–50 μM): showing developmental toxicity | survival rate for zebrafish embryos ([3]; exposure at 0.025 to 0.1 mM): significantly decreased the survival rate | concentration of maximum proliferative activity in MCF-7 cells [4]: 10^–6 M | Ames test outcome (signs of mutagenicity) ([5]; 5 × 10^–5 to 50 pmol/plate, with or without S9): did not significantly increase numbers at any strains and test concentrations; also recorded: did not demonstrate such a sign | max MI value ([5]; highest MI from test range 5 × 10^–5 to 50 pmol/plate): 1.2 | binding affinity for ERβ [6]: 87% | mutagenic activity in Ames assays [7]: No mutagenic activity | MI ([8]; TA100 +S9, 0.5 pmol/plate): 1.0 | number of revertants/plate (M ± SD) ([8]; TA100 +S9, 0.5 pmol/plate): 307 ± 7 revertants/plate | MI ([8]; TA100 +S9, 5 pmol/plate): 0.9 | number of revertants/plate (M ± SD) ([8]; TA100 +S9, 5 pmol/plate): 301 ± 13 revertants/plate | MI ([8]; TA100 +S9, 50 pmol/plate): 0.9 | number of revertants/plate (M ± SD) ([8]; TA100 +S9, 50 pmol/plate): 296 ± 11 revertants/plate | MI [8, 20]: 1.0 | number of revertants/plate (M ± SD) [8, 20]: 308 ± 8 revertants/plate | MI [8, 21]: 1.0 | number of revertants/plate (M ± SD) [8, 21]: 313 ± 11 revertants/plate | MI [8, 22]: 0.9 | number of revertants/plate (M ± SD) [8, 22]: 301 ± 4 revertants/plate | MI [8, 23]: 0.9 | number of revertants/plate (M ± SD) [8, 23]: 294 ± 6 revertants/plate | MI ([8]; TA100 -S9, 0.5 pmol/plate): 1.0 | number of revertants/plate (M ± SD) ([8]; TA100 -S9, 0.5 pmol/plate): 103 ± 10 revertants/plate | MI ([8]; TA100 -S9, 5 pmol/plate): 0.9 | number of revertants/plate (M ± SD) ([8]; TA100 -S9, 5 pmol/plate): 96 ± 4 revertants/plate | MI ([8]; TA100 -S9, 50 pmol/plate): 0.8 | number of revertants/plate (M ± SD) ([8]; TA100 -S9, 50 pmol/plate): 80 ± 12 revertants/plate | MI [8, 24]: 0.9 | number of revertants/plate (M ± SD) [8, 24]: 97 ± 11 revertants/plate | MI [8, 25]: 1.0 | number of revertants/plate (M ± SD) [8, 25]: 100 ± 11 revertants/plate | MI [8, 26]: 0.9 | number of revertants/plate (M ± SD) [8, 26]: 94 ± 8 revertants/plate | MI [8, 27]: 1.0 | number of revertants/plate (M ± SD) [8, 27]: 98 ± 6 revertants/plate | binding affinity for ERα [9]: 4% | EEF (estradiol equivalent factor) ([10]; EC50 of E2 divided by that of the test compound): 0.08 | EC50 ([10]; Homo sapiens, MCF7): 0.12 nM | max % RME2 ([10]; highest % RME2 (relative maximum % E2) in test range 10^–12–10^–7 M): 48% | LSI (liver somatic index) [11, 28]: 2.12 ± 0.14% | malformation rate [11, 28]: 0.0% | mortality rate [11, 28]: 50% | number of dead chicken embryo [11, 28]: 5 | number of malformation chicken embryo [11, 28]: 0 | weights: embryo [11, 28]: 23.88 ± 2.02 g | weights: heart [11, 28]: 0.20 ± 0.03 g | weights: liver [11, 28]: 0.50 ± 0.09 g | LSI (liver somatic index) [11, 29]: 2.05 ± 0.44% | REEW (ratio of embryo to egg weight) [11, 29]: 0.41 ± 0.049 | malformation rate [11, 29]: 0.0% | mortality rate [11, 29]: 40.0% | number of dead chicken embryo [11, 29]: 4 | number of malformation chicken embryo [11, 29]: 0 | weights: embryo [11, 29]: 21.96 ± 0.73 g | weights: heart [11, 29]: 0.17 ± 0.01 g | weights: liver [11, 29]: 0.46 ± 0.10 g

From publication PMC8851455 (ACS Omega, 2022)
